From ChEMBL document CHEMBL2163325, “Discovery of phosphoinositide 3-kinases (PI3K) p110β isoform inhibitor 4-[2-hydroxyethyl(1-naphthylmethyl)amino]-6-[(2S)-2-methylmorpholin-4-yl]-1H-pyrimidin-2-one, an effective antithrombotic agent without associated bleeding and insulin resistance” (Bioorg Med Chem Lett, 2012)

Key:
[1] = Lipophilicity, log D of the compound at pH 7.4 by HPLC analysis; type: physicochemical; details: buffer
Summary of the method: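 LogD measured at pH 7.4 by HPLC.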

Homo sapiens = species: Homo sapiens; assay: Selectivity ratio of IC50 for human PI3K p110alpha to IC50 for human PI3K p110beta
[2] = biological target: Phosphatidylinositol 4,5-bisphosphate 3-kinase catalytic subunit alpha isoform (Homo sapiens, UniProt P42336); assay: Inhibition of human recombinant His6-tagged PI3K p110alpha expressed in baculovirus infected cells using DiC8-PI(4,5)P2 as substrate after 20 mins by AlphaScreen assay
Sequence of Phosphatidylinositol 4,5-bisphosphate 3-kinase catalytic subunit alpha isoform (P42336 whole entry, canonical isoform): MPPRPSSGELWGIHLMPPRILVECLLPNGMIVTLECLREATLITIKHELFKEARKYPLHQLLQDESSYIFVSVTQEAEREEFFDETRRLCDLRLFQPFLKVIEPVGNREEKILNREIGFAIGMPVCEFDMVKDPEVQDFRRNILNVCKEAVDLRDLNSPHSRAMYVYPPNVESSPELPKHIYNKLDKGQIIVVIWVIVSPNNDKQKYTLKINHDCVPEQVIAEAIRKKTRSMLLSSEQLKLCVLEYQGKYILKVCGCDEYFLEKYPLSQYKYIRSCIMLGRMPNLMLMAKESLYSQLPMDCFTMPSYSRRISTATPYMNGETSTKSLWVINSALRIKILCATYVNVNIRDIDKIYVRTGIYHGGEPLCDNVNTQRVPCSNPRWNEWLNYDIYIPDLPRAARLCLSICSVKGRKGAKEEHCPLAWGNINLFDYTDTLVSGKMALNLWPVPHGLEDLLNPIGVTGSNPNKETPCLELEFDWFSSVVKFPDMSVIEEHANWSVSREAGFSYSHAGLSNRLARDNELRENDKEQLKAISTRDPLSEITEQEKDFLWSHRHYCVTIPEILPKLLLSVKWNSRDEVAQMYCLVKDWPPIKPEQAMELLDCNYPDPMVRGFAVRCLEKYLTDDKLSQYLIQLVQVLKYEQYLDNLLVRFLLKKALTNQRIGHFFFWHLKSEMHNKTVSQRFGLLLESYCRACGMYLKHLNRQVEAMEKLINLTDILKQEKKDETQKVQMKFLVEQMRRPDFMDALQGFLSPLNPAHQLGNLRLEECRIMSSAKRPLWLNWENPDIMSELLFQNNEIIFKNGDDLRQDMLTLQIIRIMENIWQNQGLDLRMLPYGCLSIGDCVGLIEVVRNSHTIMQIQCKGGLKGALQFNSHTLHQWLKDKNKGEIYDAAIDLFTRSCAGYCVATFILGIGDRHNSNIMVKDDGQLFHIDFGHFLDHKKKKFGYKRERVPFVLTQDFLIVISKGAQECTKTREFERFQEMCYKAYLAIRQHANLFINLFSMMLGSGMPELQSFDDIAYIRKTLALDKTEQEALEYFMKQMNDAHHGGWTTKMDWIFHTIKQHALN

[3] = biological target: Phosphatidylinositol 4,5-bisphosphate 3-kinase catalytic subunit beta isoform (Homo sapiens, UniProt P42338); assay: Inhibition of human recombinant His6-tagged PI3K p110beta expressed in baculovirus infected cells using DiC8-PI(4,5)P2 as substrate after 20 mins by AlphaScreen assay
Sequence of Phosphatidylinositol 4,5-bisphosphate 3-kinase catalytic subunit beta isoform (P42338 whole entry, canonical isoform): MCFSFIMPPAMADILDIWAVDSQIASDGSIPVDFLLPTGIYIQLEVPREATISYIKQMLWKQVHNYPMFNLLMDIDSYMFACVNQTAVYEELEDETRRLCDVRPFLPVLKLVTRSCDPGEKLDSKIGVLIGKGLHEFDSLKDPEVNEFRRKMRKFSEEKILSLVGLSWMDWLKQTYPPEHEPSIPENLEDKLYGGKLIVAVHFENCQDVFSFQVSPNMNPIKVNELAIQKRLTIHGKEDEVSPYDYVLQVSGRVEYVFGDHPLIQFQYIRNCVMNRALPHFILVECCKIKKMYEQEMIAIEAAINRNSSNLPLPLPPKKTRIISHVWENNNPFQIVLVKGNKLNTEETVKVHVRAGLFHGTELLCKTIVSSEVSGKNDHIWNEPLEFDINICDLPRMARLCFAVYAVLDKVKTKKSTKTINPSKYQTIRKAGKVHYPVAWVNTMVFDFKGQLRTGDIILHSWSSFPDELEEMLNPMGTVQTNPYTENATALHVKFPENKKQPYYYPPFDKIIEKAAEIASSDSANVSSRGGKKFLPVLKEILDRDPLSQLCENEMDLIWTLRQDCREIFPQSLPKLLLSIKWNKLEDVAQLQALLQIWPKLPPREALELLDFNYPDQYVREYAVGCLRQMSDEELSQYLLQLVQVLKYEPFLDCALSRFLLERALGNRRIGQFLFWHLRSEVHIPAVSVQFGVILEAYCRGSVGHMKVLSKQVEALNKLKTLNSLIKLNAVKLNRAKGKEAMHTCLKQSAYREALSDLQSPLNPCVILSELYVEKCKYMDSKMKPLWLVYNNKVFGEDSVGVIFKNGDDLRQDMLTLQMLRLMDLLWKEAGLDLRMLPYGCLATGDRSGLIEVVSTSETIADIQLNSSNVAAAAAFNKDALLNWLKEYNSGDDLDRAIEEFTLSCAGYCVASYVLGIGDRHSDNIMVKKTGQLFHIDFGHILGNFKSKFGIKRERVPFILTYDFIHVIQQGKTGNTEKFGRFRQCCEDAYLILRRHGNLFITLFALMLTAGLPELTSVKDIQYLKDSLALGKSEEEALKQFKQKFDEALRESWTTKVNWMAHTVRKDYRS

Cytochrome P450 2C9 = Cytochrome P450 2C9 (Homo sapiens, UniProt P11712); assay: Inhibition of CYP2C9; type: ADME
Sequence of Cytochrome P450 2C9 (P11712 whole entry): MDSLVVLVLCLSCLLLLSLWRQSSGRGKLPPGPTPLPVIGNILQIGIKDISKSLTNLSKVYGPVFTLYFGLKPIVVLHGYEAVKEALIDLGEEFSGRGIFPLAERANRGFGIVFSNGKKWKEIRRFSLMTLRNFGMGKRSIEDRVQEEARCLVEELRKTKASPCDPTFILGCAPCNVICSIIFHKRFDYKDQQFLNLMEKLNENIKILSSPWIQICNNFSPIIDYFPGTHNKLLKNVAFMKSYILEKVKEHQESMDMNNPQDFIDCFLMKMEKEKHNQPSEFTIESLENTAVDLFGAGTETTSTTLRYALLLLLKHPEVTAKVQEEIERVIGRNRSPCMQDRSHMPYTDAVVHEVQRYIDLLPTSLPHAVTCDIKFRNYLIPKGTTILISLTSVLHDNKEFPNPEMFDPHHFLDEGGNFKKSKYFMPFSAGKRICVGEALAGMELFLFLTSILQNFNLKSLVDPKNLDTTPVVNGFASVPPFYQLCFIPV

Cytochrome P450 3A4 = Cytochrome P450 3A4 (Homo sapiens, UniProt P08684); assay: Inhibition of CYP3A4; type: ADME
Sequence of Cytochrome P450 3A4 (P08684 whole entry): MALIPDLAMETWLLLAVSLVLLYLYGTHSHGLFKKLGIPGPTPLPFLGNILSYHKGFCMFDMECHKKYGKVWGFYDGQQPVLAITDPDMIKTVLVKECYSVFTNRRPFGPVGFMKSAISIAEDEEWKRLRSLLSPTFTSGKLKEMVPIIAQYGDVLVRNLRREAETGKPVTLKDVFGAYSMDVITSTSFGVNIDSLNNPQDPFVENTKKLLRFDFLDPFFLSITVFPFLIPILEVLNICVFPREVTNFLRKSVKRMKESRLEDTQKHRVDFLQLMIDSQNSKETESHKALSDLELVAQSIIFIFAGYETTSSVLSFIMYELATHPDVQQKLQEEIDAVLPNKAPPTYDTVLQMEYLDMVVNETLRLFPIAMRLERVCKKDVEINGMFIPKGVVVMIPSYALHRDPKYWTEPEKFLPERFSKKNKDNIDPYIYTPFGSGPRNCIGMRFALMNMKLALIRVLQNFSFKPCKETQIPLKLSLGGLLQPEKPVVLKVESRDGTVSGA

[4] = Toxicity in human adipocytes assessed as inhibition of insulin-induced glucose uptake; type: cell-based, Adipocyte
Rattus norvegicus = assay: Toxicity in overnight fasted Sprague-Dawley rat assessed as induction of insulin resistance administered as 30 mins infusion; type: organism-based; details: in vivo, iv, 0.5 h
Summary of the method: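 Overnight fasted SD rats (N = 6) infused with 4 consecutive escalating doses, each over 30 min. Blood taken at the end of each interval for plasma exposure, glucose and insulin. HOMA index is glucose × insulin, normalized to vehicle controls (N = 4) and pretreatment medians. Mean ± SEM.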

| SMILES | logD [1] | Ratio IC50 (Homo sapiens) | IC50 [2] | IC50 [3] | IC50 (Cytochrome P450 2C9) | IC50 (Cytochrome P450 3A4) | IC50 [4] | Activity (Rattus norvegicus) |
| --- | --- | --- | --- | --- | --- | --- | --- | --- |
| Cc1cc(-c2cc(=O)[nH]c(NCc3cccc4ccccc34)n2)ccn1 | 2.6 | – | 0.84 µM | 0.007 µM | 0.4 µM | 0.7 µM | – | – |
| CC(C)(CO)CN(Cc1cccc2ccccc12)c1cc(N2CCOCC2)nc(=O)[nH]1 | 3.15 | 143 | 205 µM | 1.4 µM | – | – | – | – |
| O=c1cc(N2CCC(O)CC2)nc(NCc2cccc3ccccc23)[nH]1 | 1.6 | – | 160 µM | 31 µM | – | – | – | – |
| CN(C)CCN(Cc1cccc2ccccc12)c1cc(N2CCOCC2)nc(=O)[nH]1 | 1.4 | > 26 | > 83.3 µM | 3.1 µM | – | – | – | – |
| Cc1cc([C@@H](C)Nc2ccccc2C(=O)O)c2nc(N3CCOCC3)cc(=O)n2c1 [AZD-6482] | – | – | – | – | – | – | 4.4 µM | Dose-dependent effect |
| CN(Cc1cccc2ccccc12)c1cc(N2CCOCC2)nc(=O)[nH]1 | 2.37 | 355 | 212 µM | 0.6 µM | – | – | – | – |
| CC(O)CN(Cc1cccc2ccccc12)c1cc(N2CCOCC2)nc(=O)[nH]1 (stereo unspecified) | 2 | 808 | 112 µM | 0.14 µM | – | – | – | – |
| O=c1nc(N2CCOCC2)cc(N(CCCCO)Cc2cccc3ccccc23)[nH]1 | 1.8 | 373 | 73.7 µM | 0.2 µM | – | – | – | – |
| CN(C)CCCN(Cc1cccc2ccccc12)c1cc(N2CCOCC2)nc(=O)[nH]1 | 1.5 | > 64 | > 83.3 µM | 1.2 µM | – | – | – | – |

The remaining molecules from weak to strong by IC50 [2], led by results:

| logD [1] | Ratio IC50 (Homo sapiens) | IC50 [2] | IC50 [3] | IC50 (Cytochrome P450 2C9) | IC50 (Cytochrome P450 3A4) | SMILES | IC50 [4] | Activity (Rattus norvegicus) |
| --- | --- | --- | --- | --- | --- | --- | --- | --- |
| 1.9 | – | 349 µM | 1 µM | – | – | C[C@@H]1CN(c2cc(N(CCO)Cc3cccc4ccccc34)[nH]c(=O)n2)CCO1 | – | – |
| 2.5 | 690 | 149 µM | 0.22 µM | – | – | CCC(O)CN(Cc1cccc2ccccc12)c1cc(N2CCOCC2)nc(=O)[nH]1 (stereo unspecified) | – | – |
| 2.5 | 628 | 82.8 µM | 0.13 µM | – | – | CCN(Cc1cccc2ccccc12)c1cc(N2CCOCC2)nc(=O)[nH]1 | – | – |
| 2.7 | – | 82.6 µM | 24 µM | – | – | COC1CN(c2cc(=O)[nH]c(NCc3cccc4ccccc34)n2)C1 | – | – |
| 2.6 | 78 | 76 µM | 0.97 µM | – | – | O=c1nc(N2CCOCC2)cc(N(Cc2cccc3ccccc23)C2CC2)[nH]1 | – | – |
| 1.9 | – | 62.3 µM | 11 µM | – | – | O=c1cc(-c2cn[nH]c2)nc(NCc2cccc3ccccc23)[nH]1 | – | – |
| 3 | 58 | 56.9 µM | 0.98 µM | – | – | O=c1nc(N2CCOCC2)cc(N(Cc2cccc3ccccc23)CC(O)C(F)(F)F)[nH]1 (stereo unspecified) | – | – |
| 1.75 | 524 | 51.5 µM | 0.1 µM | – | – | O=c1nc(N2CCOCC2)cc(N(CCCO)Cc2cccc3ccccc23)[nH]1 | – | – |
| 1.55 | 340 | 30.8 µM | 0.09 µM | – | – | O=c1nc(N2CCOCC2)cc(N(CCO)Cc2cccc3ccccc23)[nH]1 | – | – |
| 2.9 | 65 | 2.2 µM | 0.034 µM | – | – | CC1CN(c2cc(=O)[nH]c(NCc3cccc4ccccc34)n2)CCO1 (stereo unspecified) | – | – |
